Test results: article PMC10870986 (Indian Journal of Endocrinology and Metabolism, 2023)

How the values were obtained:
[1] = Hyperprolactinemia in patients referred to a tertiary care hospital; type: in vivo, human; settings: for drug-induced hyperprolactinemia with prolactin levels less than 100 ng/ml: number of cases / drug-induced hyperprolactinemia with prolactin levels greater than 100 ng/ml: number of cases: 11 drug-induced cases among 58
[2] = Etiological profile of hyperprolactinemia, Endocrine OPD; type: in vivo, human; settings: 50 subjects with hyperprolactinemia; use of drugs 56% of etiologies; Domperidone with and without PPI
[3] = type: in vivo, human
Case: hypomagnesemia = type: in vivo, human; settings: single child, Tab. MgO 200mg TID
[4] = Case: Chiari Frommel syndrome treated with bromocriptine; type: in vivo, human; settings: single patient, 2.5mg for one month
[5] = Case: ACTH and prolactin co-secreting pituitary adenoma treated with cabergoline; type: in vivo, human; settings: single patient
[6] = Giant prolactinoma case series, response to cabergoline; type: in vivo, human; settings: follow-up MRI in 17 patients
How it was run: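 Patients with giant prolactinoma all received cabergoline, dose range 0.5-7 mg/week, over a mean follow-up of 11.78 ± 14.89 months. Tumour shrinkage was judged against the baseline maximum tumour dimension on follow-up MRI, which was available for 17 patients.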

[7] = Case: cabozantinib for metastatic MTC; type: in vivo, human; settings: single patient
[8] = ref not given, cited from earlier work
[9] = Case: diazoxide in Prader-Willi Syndrome; type: in vivo, human; settings: child with PWS
[10] = type: in vivo, human; remark: listed apart in the source
How it was run: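 Observational study of 167 diabetic outpatients seen January–June 2023. All had HbA1c, FPG and PPG uncontrolled on two or three oral hypoglycaemic agents and were unwilling to start insulin. Imeglimin was added as the third or fourth agent, and FPG, PPG, HbA1c and adverse effects were recorded afterwards.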

[11] = type: in vivo, human; settings: orlistat 120 mg thrice daily, mean [SD]
[12] = Orlistat vs orlistat + resveratrol in overweight/obese subjects, 12 weeks; type: in vivo, human
[13] = Semaglutide in type 2 diabetes, cross sectional study; type: in vivo, human; settings: Likert 5-point scale
[14] = Case series: immune check point inhibitor induced endocrine dysfunction; type: in vivo, human; settings: series of ten patients with IRAE
[15] = Case: nivolumab induced endocrine dysfunction; type: in vivo, human; settings: single patient, 240 mg fortnightly, after 10 cycles
[16] = Case: growth hormone therapy in short stature with Crohn's disease; type: in vivo, human; settings: single patient
[17] = fulminant hepatic failure, fatal
[18] = last Ketoconazole dose the night before surgery, isoflurane anaesthesia
[19] = single patient on Ketoconazole 1200 mg/day and spironolactone 200 mg/day

## O=c1[nH]c2ccccc2n1CCCN1CCC(n2c(=O)[nH]c3cc(Cl)ccc32)CC1 [Domperidone]
[1]
  drug-induced hyperprolactinemia with prolactin levels less than 100 ng/ml: number of cases: 3 cases
[2]
  Among the drugs causing hyperprolactinemia: share of cases: 53.57%

## CC(=O)N1CCN(c2ccc(OCC3COC(Cn4ccnc4)(c4ccc(Cl)cc4Cl)O3)cc2)CC1 (centres unmarked) [Ketoconazole]
[3]; [17]
  ALT, 5th post operative day: 5053 U/L
  AST, 5th post operative day: 7844 L⁻¹
  GGT, 5th post operative day: 207 U/L
  INR, 5th post operative day: > 11
  PT, 5th post operative day: > 120 s
  aPTT, 5th post operative day: > 180 s
[3]; [18]
  ALT, 4th post operative day: 433 U/L
  AST, 4th post operative day: 370 U/L
  GGT, 4th post operative day: 233 U/L
[3]; [19]
  ALT before the surgery: 30 IU/ml
  AST before the surgery: 27 IU/ml

## [O]=[Mg] [MgO]
Case: hypomagnesemia
  calcium on treatment: 9.2 mg/dL
Case: hypomagnesemia; at presentation 0.4mg/dl
  Serum Magnesium on treatment: 1.2 mg/dL

## Cc1cc2c(s1)Nc1ccccc1N=C2N1CCN(C)CC1 [Olanzapine]
[2]
  Among the drugs causing hyperprolactinemia: share of cases: 3.57%

## Cc1nc2n(c(=O)c1CCN1CCC(c3noc4cc(F)ccc34)CC1)CCCC2 [Risperidone]
[1]
  drug-induced hyperprolactinemia with prolactin levels greater than 100 ng/ml: number of cases: 1 cases
  drug-induced hyperprolactinemia with prolactin levels less than 100 ng/ml: number of cases: 1 cases
[2]
  Among the drugs causing hyperprolactinemia: share of cases: 7.14%

## CN[C@H]1CC[C@@H](c2ccc(Cl)c(Cl)c2)c2ccccc21 [Sertraline]
[2]
  Among the drugs causing hyperprolactinemia: share of cases: 3.57%

## CC(C)C[C@H]1C(=O)N2CCC[C@H]2[C@]2(O)O[C@](NC(=O)[C@@H]3C=C4c5cccc6[nH]c(Br)c(c56)C[C@H]4N(C)C3)(C(C)C)C(=O)N12 [bromocriptine]
[4]
  effect on galactorrhea: Milk secretion was slowed down

## C=CCN1C[C@H](C(=O)N(CCCN(C)C)C(=O)NCC)C[C@@H]2c3cccc4[nH]cc(c34)C[C@H]21 [cabergoline]
[5]; cabergoline 2mg/week
  outcome at increased dose: developed adrenal insufficiency
[5]; on cabergoline 0.5mg/week, before dose increase
  Follow up prolactin: 15737 miu/l
[5]; post 3 days of cabergoline 0.5mg/week
  Stimulated cortisol: 535 nmol/L
[5]; post 3 days of cabergoline 0.5mg/week, before 525nmol/l
  8am cortisol: 132 nmol/L
[5]; post 3 days of cabergoline 0.5mg/week, before 20982miu/l
  Prolactin: 9215 miu/l
[6]; 2 patients
  Tumor shrinkage <50%, share of patients: 11.76%
  disappearance of radiologically detectable tumor, share of patients: 11.76%
[6]; 13 patients
  Tumor shrinkage of >50% from the baseline, share of patients: 76.47%

## COc1cc2nccc(Oc3ccc(NC(=O)C4(C(=O)Nc5ccc(F)cc5)CC4)cc3)c2cc1OC [cabozantinib]
[7]
  response of metastatic MTC: good response
  tolerability: stopped due to side effects

## COc1cc(CNC(=O)CCCC/C=C/C(C)C)ccc1O [capsaicin]
[8]; analysis on treatment intention, all pain measures
  pain control, capsaicin lotion compared with placebo: insignificant improvement in pain control
[8]; initial results, vs placebo
  pain relief, topical capsaicin cream […], multicenter controlled trial: more relief of the pain associated with diabetic neuropathy than placebo
[8]; may lead to withdrawal from the study
  tolerability, capsaicin […] cream: local skin irritation, which is often mild and transient
[8]; painful diabetic neuropathy
  pain relief, capsaicin […] cream applied to the painful area: significant pain relief
[8]
  pain relief, topical capsaicin […] for four to six weeks: either complete or significant relief

## CC1=NS(=O)(=O)c2cc(Cl)ccc2N1 [diazoxide]
[9]; 3 mg/kg/d
  tolerability: well tolerated
[9]; 3 mg/kg/d in two divided doses, after 3 weeks
  effect on hyperphagia: perceptible reduction in hyperphagia

## C[C@H]1N=C(N(C)C)N=C(N)N1 [imeglimin]
[10]; n=167
  most common adverse effect: gastrointestinal issues
[10]; n=167, add-on to two or three OHAs, baseline 9.1±1.8, p=0.004
  HbA1c after imeglimin was added: 7.2±1.2
[10]; n=167, add-on to two or three OHAs, baseline 176.61±45.75, p=0.013
  FPG after imeglimin was added: 108.05±24.79
[10]; n=167, add-on to two or three OHAs, baseline 247.86±68.17, p=0.020
  PPG after imeglimin was added: 156.49±38.53

## CCN1CCC[C@H]1CNC(=O)c1cc(S(N)(=O)=O)ccc1OC [levosulpiride]
[1]
  drug-induced hyperprolactinemia with prolactin levels greater than 100 ng/ml: number of cases: 5 cases
  drug-induced hyperprolactinemia with prolactin levels less than 100 ng/ml: number of cases: 1 cases
[1]; statement of the conclusion
  prolactin levels in drug-induced hyperprolactinemia: > 100 ng/mL

## CCCCCCCCCCC[C@@H](C[C@@H]1OC(=O)[C@H]1CCCCCC)OC(=O)[C@H](CC(C)C)NC=O [orlistat]
[11]; patients with diabetes
  mean weight loss after 2 months, group 2: 6.3 [4.9] %
  mean weight loss after 4 months, group 2: 8.7 [4.7] %
  mean weight loss after 6 months, group 2: 12.9 [2.4] %
[11]; patients without diabetes
  mean weight loss after 2 months, group 1: 7.1 [6.1] %
  mean weight loss after 4 months, group 1: 14.6 [12.9] %
  mean weight loss after 6 months, group 1: 16.1 [6.7] %
[11]; prediabetic patients
  mean weight loss after 2 months, group 3: 6 [2.6] %
  mean weight loss after 4 months, group 3: 15.5 [15.4] %
  mean weight loss after 6 months, group 3: 15.8 [6.2] %
[12]
  diarrhoea, number of patients: 7 patients
[12]; sub-group, p=0.045
  weight loss, patients with diabetes with a BMI >=30: -1.04 kg
[12]; sub-group, p=0.048
  weight loss, patients with diabetes with steatosis: -0.44 kg
[12]; thrice daily, 247 completers, mean body weight ~80 kg
  weight loss compared to baseline: -2.92 kg

## CC[C@H](C)[C@H](NC(=O)[C@H](Cc1ccccc1)NC(=O)[C@H](CCC(=O)O)NC(=O)[C@H](CCCCNC(=O)COCCOCCNC(=O)COCCOCCNC(=O)CC[C@H](NC(=O)CCCCCCCCCCCCCCCCC(=O)O)C(=O)O)NC(=O)[C@H](C)NC(=O)[C@H](C)NC(=O)[C@H](CCC(N)=O)NC(=O)CNC(=O)[C@H](CCC(=O)O)NC(=O)[C@H](CC(C)C)NC(=O)[C@H](Cc1ccc(O)cc1)NC(=O)[C@H](CO)NC(=O)[C@H](CO)NC(=O)[C@@H](NC(=O)[C@H](CC(=O)O)NC(=O)[C@H](CO)NC(=O)[C@@H](NC(=O)[C@H](Cc1ccccc1)NC(=O)[C@@H](NC(=O)CNC(=O)[C@H](CCC(=O)O)NC(=O)C(C)(C)NC(=O)[C@@H](N)Cc1cnc[nH]1)[C@@H](C)O)[C@@H](C)O)C(C)C)C(=O)N[C@@H](C)C(=O)N[C@@H](Cc1c[nH]c2ccccc12)C(=O)N[C@@H](CC(C)C)C(=O)N[C@H](C(=O)N[C@@H](CCCNC(=N)N)C(=O)NCC(=O)N[C@@H](CCCNC(=N)N)C(=O)NCC(=O)O)C(C)C [semaglutide]
[13]
  patients rating strongly agree or agree for adverse event: diarrhoea: 91.3%
  patients rating strongly agree or agree for adverse event: loss of appetite: 87.4%
  patients rating strongly agree or agree for adverse event: nausea: 93.5%

## nivolumab
[14]
  patients with isolated thyroid dysfunction on the drug: five
[15]
  immune-related adverse events diagnosed: checkpoint inhibitor induced diabetes mellitus (CPI-DM) and central adrenal insufficiency

## rHGH: recombinant growth hormone injection
[16]; 0.18mg/kg/week, 6 months
  catchup growth: 7 cm
[16]; 0.3mg/kg/week, undiagnosed Crohn's disease
  growth thereafter at higher doses: height remained static
